The source of these data is ChEMBL document CHEMBL1154791, “Constituents of Polyalthia longifolia var. pendula” (J Nat Prod, 2009).

In one experiment the test system is A549. Nature of the experiment: Cytotoxicity against human A549 cells after 72 hrs by MTT assay. The experiment is classed as functional, cell-based. A digest of the protocol: (§1)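 Cells grown in RPMI1640 with 10% FBS, penicillin and streptomycin; log-phase cells seeded per well (MCF-7 1.0 × 10^4; A549 4.5 × 10^3). After 24 h, exposed to various concentrations for 72 h.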
On the technique in general: Tetrazolium dyes change colour on reduction, which living cells bring about.

Another experiment relates to MCF7. Nature of the experiment: Cytotoxicity against human MCF7 cells after 72 hrs by MTT assay. The experiment is classed as functional, cell-based. A digest of the protocol:
as §1

Broadly, the IC50 is the concentration that inhibits the measured activity by half. Regarding `CC1=CCC[C@@H]2[C@@](C)(CC/C(C=O)=C\C(=O)O)[C@H](C)CC[C@@]12C`, the IC50 in the experiment with A549 (Homo sapiens, A549, 72 h, read-out: IC50) was 3.1 µM; in the experiment with MCF7 (Homo sapiens, MCF7, 72 h, read-out: IC50), 3.7 µM.

As to `CC1=CC(=O)C[C@@H]2[C@@](C)(CC/C(C)=C\C(=O)O)[C@H](C)CC[C@@]12C`, the concentration for half-maximal inhibition (IC50) entry in the experiment with A549 (a549) and with MCF7 (mcf7) was “Not Active” each time.

For `CC1=CCC[C@@H]2[C@@](C)(CC/C(=C\C(=O)O)CO)[C@H](C)C[C@H](O)[C@@]12C`, the IC50 entry with A549 (a549) and with MCF7 (mcf7) was “Not Active” each time.

`C=C1CCC[C@@H]2[C@@](C)(CC/C(=C\C(=O)O)CO)[C@H](C)C[C@H](O)[C@@]12C`: the half-inhibitory concentration (IC50) entry in the experiment with A549 (a549) and in the experiment with MCF7 (mcf7) was “Not Active” throughout.

With `COc1cc2c(cc1OC)[C@@H]1Cc3ccc(O)c(O)c3C(=O)N1CC2`, the IC50 entry in the experiment on A549 (a549) and in the experiment with MCF7 (mcf7) was “Not Active” each time.

For the molecule `COc1cc2c(cc1OC)[C@@H]1Cc3cc(O)cc(OC)c3C(=O)N1CC2`, the IC50 entry in the experiment with A549 (a549) and with MCF7 (mcf7) was “Not Active” in each case.

Consider `C[C@@H]1CC[C@]2(C)[C@H](CCC[C@]23CO3)[C@@]1(C)CC/C(=C\C(=O)O)CO`, for which the IC50 entry in the experiment with A549 (a549) and with MCF7 (mcf7) was “Not Active” each time.

Take `COc1cc2c(cc1OC)[C@@H]1Cc3ccc(O)c(OC)c3C(=O)N1CC2`: the half-inhibitory concentration (IC50) result in the experiment on A549 (a549) and with MCF7 (mcf7) was “Not Active” each time.

For the molecule `COc1cc2c(cc1O)[C@@H]1Cc3cc(O)c(OC)cc3C(=O)N1CC2`, the IC50 entry in the experiment on A549 (a549) and with MCF7 (mcf7) was “Not Active” in each case.

Consider `COc1cc2c(cc1OC)[C@@H]1Cc3cc(O)c(OC)c(OC)c3C(=O)N1CC2`, for which the IC50 result in the experiment on A549 (a549) and with MCF7 (mcf7) was “Not Active” throughout.

Turning to `COc1cc2c(cc1O)[C@@H]1Cc3cc(OC)c(O)c(OC)c3C(=O)N1CC2`, the IC50 result with A549 (a549) and in the experiment on MCF7 (mcf7) was “Not Active” throughout.

In the case of `CCCCC/C=C\C/C=C\CCCCCCCC(=O)OCC(O)CO` (stereo not given), the IC50 entry in the experiment on A549 (a549) and with MCF7 (mcf7) was “Not Active” throughout.

Turning to `COc1cc2c(cc1OC)[C@@H]1Cc3ccc(OC)c(OC)c3C(=O)N1CC2`, the IC50 entry in the experiment on A549 (a549) and in the experiment with MCF7 (mcf7) was “Not Active” each time.

`COc1c(O)cc2c(c1OC)-c1nccc(C)c1C2=O` [DARIENINE]: the IC50 result in the experiment with A549 (a549) and in the experiment on MCF7 (mcf7) was “Not Active” throughout.

As to `COc1cc(/C=C/C(=O)NCCc2ccc(O)c(O)c2)ccc1O` [N-TRANS-FERULOYLDOPAMINE], the IC50 result in the experiment with A549 (a549) and with MCF7 (mcf7) was “Not Active” in each case.
